The values that follow come from ChEMBL document CHEMBL3351467, “Ligand-free Pd-catalyzed C-N cross-coupling/cyclization strategy: an unprecedented access to 1-thienyl pyrroloquinoxalines for the new approach towards apoptosis” (Eur J Med Chem, 2014).

The source made the active and inactive calls. No cut-off for these calls is given here. Where only a bound is given, the exact number is not on record here.

The term inhibition denotes the drop in the measured response relative to a control, in per cent. As usually defined, the NOAEL is the highest tested level that showed no adverse finding. In general, EC50 refers to the concentration giving half of the maximal effect. Low values mean a more potent agent, high ones a less potent agent.

The species named for data set [1] is Danio rerio. Kind of data set: Toxicity in Zebrafish embryo assessed as induction of changes in fins region at 3000 uM. The class given is organism-based. Particulars: in vivo. The gist of the method:
(§1)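 Embryos at 1 dpf were dechorionated with 0.5 mg/ml pronase E and washed in E3. They were exposed in groups of 6 to compound serially diluted in E3 (final 0.1% DMSO) at 28.5 °C until 5 dpf. Embryos were then washed, anesthetized with 0.008% tricaine, and scored blinded for morphology of body shape, somites, notochord, tail, intestine, fins, brain, jaws, heart, liver and swim bladder.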

Data set [2] is filed under the species Danio rerio. In words: Toxicity in Zebrafish embryo assessed as induction of changes in liver region at 3000 uM. The class given is organism-based. Particulars: in vivo. The gist of the method: as §1
Data set [3] is filed under the species Danio rerio. In words: Toxicity in Zebrafish embryo assessed as induction of changes in brain region at 3000 uM. The data set is classed as organism-based. Particulars: in vivo. The gist of the method:
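Zebrafish embryos collected at 1 dpf, staged, dechorionated with 0.5 mg/ml pronase E and washed in E3 medium. Compound serially diluted in E3 with 0.1% DMSO final. Six embryos per well, exposed at 28.5 °C until 5 dpf, then washed, anaesthetised with 0.008% tricaine and scored for morphology (body shape, somites, notochord, tail, intestine, fins, brain, jaws, heart, liver, swim bladder). Blinded; phenobarbital 3 mM positive control.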

The species entered for data set [4] is Danio rerio. Kind of data set: Toxicity in Zebrafish embryo assessed as induction of changes in swim bladder region at 3000 uM. The data set is classed as organism-based. The note with it: in vivo. The gist of the method:
as §1

For data set [5], the species on record is Danio rerio. In words: Toxicity in Zebrafish embryo assessed as induction of changes in somites at 3000 uM. The data set is classed as organism-based. The note with it: in vivo. An outline of the steps:
as §1

The species entered for data set [6] is Danio rerio. Kind of data set: Toxicity in Zebrafish embryo assessed as induction of changes in body shape at 3000 uM. The data set is classed as organism-based. Particulars: in vivo. An outline of the steps:
as §1

For data set [7], the species on record is Danio rerio. In words: Toxicity in Zebrafish embryo assessed as induction of changes in notochords at 3000 uM. The data set is classed as organism-based, Notochord. Particulars: in vivo. An outline of the steps: as §1
The species entered for data set [8] is Danio rerio. In words: Toxicity in Zebrafish embryo assessed as induction of changes in tail region at 3000 uM. The class given is organism-based. Particulars: in vivo. An outline of the steps: as §1
For data set [9], the species on record is Danio rerio. Kind of data set: Toxicity in Zebrafish embryo assessed as induction of changes in heart region at 3000 uM. Particulars: in vivo. The class given is organism-based. The gist of the method: as §1
For data set [10], the species on record is Danio rerio. Kind of data set: Toxicity in Zebrafish embryo assessed as induction of changes in upper jaw region at 3000 uM. The class given is organism-based. Particulars: in vivo. The gist of the method:
as §1

For data set [11], the species on record is Danio rerio. In words: Toxicity in Zebrafish embryo assessed as induction of changes in intestine region at 3000 uM. The data set is classed as organism-based. The note with it: in vivo. An outline of the steps: as §1
The species entered for data set [12] is Danio rerio. In words: Toxicity in Zebrafish embryo assessed as induction of changes in lower jaw region at 3000 uM. The class given is organism-based. The note with it: in vivo. An outline of the steps:
as §1

Data set [13] deals with 3',5'-cyclic-AMP phosphodiesterase 4B (Homo sapiens) (UniProt Q07343). In words: Inhibition of recombinant His-tagged PDE4B1 (unknown origin) expressed in Sf9 cells at 30 uM pre-incubated for 15 mins before cAMP substrate addition by luminescence assay. An outline of the steps: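 PDE4B1 purified in house (10 ng) pre-incubated 15 min with compound or DMSO vehicle. cAMP substrate ([…]) added for 1 h, then reaction stopped and detection reagent applied 10 min in the dark. Luminescence (RLU) read. % inhibition = (RLU vehicle − RLU inhibitor)/RLU vehicle × 100.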

Data set [14] is filed under the species Danio rerio. Kind of data set: Toxicity in Zebrafish embryo at 1 to 30 uM. The data set is classed as organism-based. The note with it: in vivo. An outline of the steps: (§2)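 Embryos at 1 dpf dechorionated with 0.5 mg/ml pronase E and washed in E3. Exposed 6 per well to compound serially diluted in E3 with a final 0.1% DMSO, at 28.5 °C until 5 dpf. Embryos then washed, anaesthetised with 0.008% tricaine and scored blind for body shape, somites, notochord, tail, intestine, fins, brain, jaws, heart, liver and swim bladder. Phenobarbital (3 mM) served as positive control.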

For data set [15], the species on record is Danio rerio. Kind of data set: Toxicity in Zebrafish embryo assessed as induction of changes in lower jaw region at 1 uM. The data set is classed as organism-based. The note with it: in vivo. The gist of the method:
as §2

For data set [16], the species on record is Danio rerio. In words: Toxicity in Zebrafish embryo assessed as induction of changes in brain region at 1 uM. The data set is classed as organism-based. The note with it: in vivo. An outline of the steps:
as §2

For data set [17], the species on record is Danio rerio. Kind of data set: Toxicity in Zebrafish embryo assessed as induction of changes in swim bladder region at 1 uM. The data set is classed as organism-based. The note with it: in vivo. The gist of the method: as §2
Data set [18] is filed under the species Danio rerio. In words: Induction of apoptosis in Zebrafish embryo incubated for 24 to 48 hrs by acridine orange based fluorescence microscopy. The class given is functional, organism-based. The gist of the method:
(§3)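 Embryos dechorionated by hand at 24 hpf, 6 per well in two sets, in 0.1% DMSO. Compound added from serially diluted working stocks, kept at 28 °C for 24 h and 48 h. Washed three times in E3, stained 30 min with acridine orange ([…]) in E3, rinsed twice, then examined for apoptosis.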

The nature of data set [19]: Therapeutic index, ratio of NOAEL in Zebrafish embryos to apoptotic EC50 in Zebrafish embryos. The data set is classed as organism-based, Danio rerio. Particulars: read-out: TI.
The species entered for data set [20] is Danio rerio. In words: Teratogenicity in Zebrafish embryo assessed as induction of morphological deformities at lower jaw at 1 uM incubated at 28.5 degC until 5 days post fertilization. The data set is classed as organism-based. Particulars: in vivo, 120 h. The gist of the method:
as §2

For data set [21], the species on record is Danio rerio. Kind of data set: Hepatotoxicity in Zebrafish embryo at 28 degC until 7 days post fertilization. The data set is classed as organism-based. The note with it: in vivo, 168 h. An outline of the steps: (§4)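 Larvae at 4 dpf exposed in 24-well plates, 6 per well in 0.1% DMSO, to final 1, 3, 10 and 30 concentrations, incubated at 28 °C until 7 dpf. Washed in E3 and anaesthetised with tricaine. Images scored for liver size, liver degeneration and yolk sac retention as percentages. Amiodarone served as positive control.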

The species named for data set [22] is Danio rerio. Kind of data set: Toxicity in Zebrafish embryo assessed as induction of changes in fins region at 1 uM. The class given is organism-based. The note with it: in vivo. The gist of the method:
as §2

For data set [23], the species on record is Danio rerio. Kind of data set: Toxicity in Zebrafish embryo assessed as induction of changes in somites at 1 uM. The data set is classed as organism-based. The note with it: in vivo. The gist of the method: as §2
For data set [24], the species on record is Danio rerio. Kind of data set: Toxicity in Zebrafish embryo assessed as induction of changes in body shape at 1 uM. The data set is classed as organism-based. The note with it: in vivo. The gist of the method: as §2
The species named for data set [25] is Danio rerio. Kind of data set: Toxicity in Zebrafish embryo assessed as induction of changes in intestine region at 1 uM. The class given is organism-based. The note with it: in vivo. An outline of the steps: as §2
The species entered for data set [26] is Danio rerio. Kind of data set: Toxicity in Zebrafish embryo assessed as induction of changes in heart region at 1 uM. The data set is classed as organism-based. The note with it: in vivo. An outline of the steps: as §2
The species entered for data set [27] is Danio rerio. In words: Hepatotoxicity in Zebrafish embryo at 10 to 30 uM incubated at 28 degC until 7 days post fertilization. Particulars: in vivo, 168 h. The class given is organism-based. An outline of the steps:
as §4

For data set [28], the species on record is Danio rerio. In words: Toxicity in Zebrafish embryo assessed as induction of changes in upper jaw region at 1 uM. The data set is classed as organism-based. The note with it: in vivo. The gist of the method:
as §2

Data set [29] is filed under the species Danio rerio. In words: Hepatotoxicity in Zebrafish embryo at 1 to 3 uM incubated at 28 degC until 7 days post fertilization. The class given is organism-based. Particulars: in vivo, 168 h. An outline of the steps: as §4
The species entered for data set [30] is Danio rerio. Kind of data set: Teratogenicity in Zebrafish embryo incubated at 28.5 degC until 5 days post fertilization. The data set is classed as ADME, organism-based. The note with it: in vivo, 120 h. The gist of the method: as §2
For data set [31], the species on record is Danio rerio. In words: Toxicity in Zebrafish embryo assessed as induction of changes in tail region at 1 uM. The note with it: in vivo. The data set is classed as organism-based. An outline of the steps:
as §2

For data set [32], the species on record is Danio rerio. Kind of data set: Toxicity in Zebrafish embryo assessed as induction of changes in liver region at 1 uM. Particulars: in vivo. The data set is classed as organism-based. The gist of the method:
as §2

Data set [33] is filed under the species Danio rerio. In words: Toxicity in Zebrafish embryo assessed as induction of changes in notochords at 1 uM. The class given is organism-based, Notochord. Particulars: in vivo. An outline of the steps: as §2
The species entered for data set [34] is Danio rerio. In words: Induction of apoptosis in Zebrafish embryo at 1 to 10 uM incubated for 24 to 48 hrs by acridine orange based fluorescence microscopy. The class given is functional, organism-based. An outline of the steps:
as §3

Chain of 3',5'-cyclic-AMP phosphodiesterase 4B (Homo sapiens) (Q07343 whole entry): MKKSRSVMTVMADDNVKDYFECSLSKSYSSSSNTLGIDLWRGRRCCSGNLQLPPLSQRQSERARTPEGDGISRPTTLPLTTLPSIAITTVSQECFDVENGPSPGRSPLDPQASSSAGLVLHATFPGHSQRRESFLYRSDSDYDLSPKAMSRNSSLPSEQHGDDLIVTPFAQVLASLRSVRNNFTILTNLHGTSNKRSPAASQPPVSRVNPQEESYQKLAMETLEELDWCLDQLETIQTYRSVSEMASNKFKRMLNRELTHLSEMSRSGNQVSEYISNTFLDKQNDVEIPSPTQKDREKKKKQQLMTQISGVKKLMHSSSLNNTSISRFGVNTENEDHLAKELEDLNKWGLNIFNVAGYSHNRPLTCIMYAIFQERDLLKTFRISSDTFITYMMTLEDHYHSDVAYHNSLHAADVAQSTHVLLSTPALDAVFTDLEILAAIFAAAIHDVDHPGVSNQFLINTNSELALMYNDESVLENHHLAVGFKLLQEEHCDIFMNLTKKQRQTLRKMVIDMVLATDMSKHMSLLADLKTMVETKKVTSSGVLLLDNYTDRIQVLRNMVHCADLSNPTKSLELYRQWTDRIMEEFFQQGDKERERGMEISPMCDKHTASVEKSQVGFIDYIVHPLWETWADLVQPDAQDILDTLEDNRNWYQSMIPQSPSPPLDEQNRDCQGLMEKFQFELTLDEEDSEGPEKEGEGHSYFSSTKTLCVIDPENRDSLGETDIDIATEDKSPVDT

With `CCC1(c2ccccc2)C(=O)NC(=O)NC1=O` [PHENOBARBITAL], the Activity result in the data set listed under Danio rerio [1], in the data set listed under Danio rerio [2], in the data set listed under Danio rerio [3], in the data set listed under Danio rerio [4], in the data set filed under Danio rerio [5] and in the data set listed under Danio rerio [6] was “Toxic” each time. The Activity result in the data set listed under Danio rerio [7], in the data set listed under Danio rerio [8], in the data set listed under Danio rerio [9], in the data set filed under Danio rerio [10], in the data set filed under Danio rerio [11] and in the data set listed under Danio rerio [12] was “Toxic” each time.
As to `CCOC(=O)c1ccsc1-n1c(-c2ccccc2)cc2nc3ccccc3nc21`, the inhibition in [13] turned out to be 85%. The molecule also displayed an MTC in the data set filed under Danio rerio [14] of 1 µM. Moreover, the NOAEL was below 1 µM in the data set filed under Danio rerio [14], 3 µM in the data set listed under Danio rerio [21] and 1 µM in the data set filed under Danio rerio [30]. Further, the Activity result is “Toxic” in the data set filed under Danio rerio [15]; “Toxic” in the data set filed under Danio rerio [16]; “Toxic” in the data set filed under Danio rerio [17]; “Non-toxic” in the data set listed under Danio rerio [20]; “Non-toxic” in the data set listed under Danio rerio [22]; “Toxic” in the data set filed under Danio rerio [23]. Further, the Activity entry in the data set filed under Danio rerio [24] is “Non-toxic”; in the data set listed under Danio rerio [25] it was “Toxic”; in the data set listed under Danio rerio [26], “Non-toxic”; in the data set filed under Danio rerio [27] it was “Toxic”; in the data set filed under Danio rerio [28], “Toxic”; in the data set filed under Danio rerio [29], “Non-toxic”. Further, the Activity result in the data set listed under Danio rerio [31] is “Non-toxic”; in the data set filed under Danio rerio [32], “Toxic”; in the data set filed under Danio rerio [33] it was “Non-toxic”. The molecule also had an EC50 in the data set filed under Danio rerio [18] of 3.22 µM. Also, the selectivity ratio in data set [19] came out at 0.31. In the data set filed under Danio rerio [34], the result was Active.
